Measured values from ChEMBL document CHEMBL1157211, “Carbamoyl tetrazoles as inhibitors of endocannabinoid inactivation: a critical revisitation” (Eur J Med Chem, 2008).

Assays:
[1] = Inhibition of MAGL mediated [14C]2-arachidonoyl glycerol hydrolysis in african green monkey COS cells; type: cell-based; settings: Chlorocebus aethiops
Summary of the method: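 The 10,000 g cytosolic fraction of COS cells overexpressing DAGLα was used as the MAGL source. It was incubated with radiolabelled synthetic 2-arachidonoylglycerol (1.0 mCi/mmol) in 50 mM Tris-HCl, pH 7.0, at 37 °C for 20 min. Lipids were then extracted with 2 volumes of chloroform/methanol 2:1 and lyophilized.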

[2] = target: T1, Diacylglycerol lipase-alpha (Homo sapiens, UniProt Q9Y4D2); assay: Inhibition of human recombinant DAGLalpha mediated sn-1-[14C]oleoyl-2-arachidonoyl-glycerol hydrolysis to 2-AG overexpressed in COS cells after 20 mins; type: cell-based
T1 sequence (Q9Y4D2 whole entry): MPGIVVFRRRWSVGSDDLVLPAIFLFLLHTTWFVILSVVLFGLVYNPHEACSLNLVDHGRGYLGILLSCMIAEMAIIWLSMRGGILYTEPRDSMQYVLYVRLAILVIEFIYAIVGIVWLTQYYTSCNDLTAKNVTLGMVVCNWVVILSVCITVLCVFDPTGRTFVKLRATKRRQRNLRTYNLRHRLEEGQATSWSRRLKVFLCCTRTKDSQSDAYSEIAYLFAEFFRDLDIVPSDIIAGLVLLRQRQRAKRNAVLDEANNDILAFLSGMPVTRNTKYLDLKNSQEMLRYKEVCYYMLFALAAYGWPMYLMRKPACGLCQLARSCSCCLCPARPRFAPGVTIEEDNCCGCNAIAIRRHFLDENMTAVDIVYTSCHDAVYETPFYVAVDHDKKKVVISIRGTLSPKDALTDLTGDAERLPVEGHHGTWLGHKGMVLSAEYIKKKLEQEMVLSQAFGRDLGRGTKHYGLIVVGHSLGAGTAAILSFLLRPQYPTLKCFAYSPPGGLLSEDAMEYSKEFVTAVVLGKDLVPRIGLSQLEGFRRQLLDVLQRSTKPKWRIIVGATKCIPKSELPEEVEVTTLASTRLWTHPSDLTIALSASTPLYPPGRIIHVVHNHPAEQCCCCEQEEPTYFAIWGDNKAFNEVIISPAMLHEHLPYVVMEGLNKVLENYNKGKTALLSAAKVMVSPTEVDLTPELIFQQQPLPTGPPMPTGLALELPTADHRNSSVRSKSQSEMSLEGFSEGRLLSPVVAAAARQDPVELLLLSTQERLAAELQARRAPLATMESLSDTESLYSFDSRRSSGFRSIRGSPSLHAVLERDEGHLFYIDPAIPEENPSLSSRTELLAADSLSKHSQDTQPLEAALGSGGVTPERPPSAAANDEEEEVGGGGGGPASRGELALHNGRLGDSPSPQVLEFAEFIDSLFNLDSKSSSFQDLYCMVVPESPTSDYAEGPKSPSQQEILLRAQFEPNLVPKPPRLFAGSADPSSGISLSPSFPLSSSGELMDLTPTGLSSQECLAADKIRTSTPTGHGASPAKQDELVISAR
Summary of the method: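 COS cells overexpressing DAGLα were harvested in Tris-HCl pH 7, Dounce-homogenized and spun at 800 g then 10 000 g at 4 °C. The 10 000 g membrane fraction was incubated with sn-1-[14C]oleoyl-2-arachidonoyl-glycerol in 50 mM Tris-HCl with 1 mM CaCl2, pH 7.0, for 20 min at 37 °C. Lipids were extracted with CHCl3/MeOH 2:1 and separated by silica TLC (CHCl3/MeOH/NH4OH 85/15/1). [14C]Oleic acid bands were β-counted.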

[3] = target: T2, Fatty-acid amide hydrolase 1 (Rattus norvegicus, UniProt P97612); assay: Inhibition of FAAH mediated [14C]anandamide hydrolysis in rat brain after 30 mins; type: tissue-based
T2 sequence (P97612 whole entry): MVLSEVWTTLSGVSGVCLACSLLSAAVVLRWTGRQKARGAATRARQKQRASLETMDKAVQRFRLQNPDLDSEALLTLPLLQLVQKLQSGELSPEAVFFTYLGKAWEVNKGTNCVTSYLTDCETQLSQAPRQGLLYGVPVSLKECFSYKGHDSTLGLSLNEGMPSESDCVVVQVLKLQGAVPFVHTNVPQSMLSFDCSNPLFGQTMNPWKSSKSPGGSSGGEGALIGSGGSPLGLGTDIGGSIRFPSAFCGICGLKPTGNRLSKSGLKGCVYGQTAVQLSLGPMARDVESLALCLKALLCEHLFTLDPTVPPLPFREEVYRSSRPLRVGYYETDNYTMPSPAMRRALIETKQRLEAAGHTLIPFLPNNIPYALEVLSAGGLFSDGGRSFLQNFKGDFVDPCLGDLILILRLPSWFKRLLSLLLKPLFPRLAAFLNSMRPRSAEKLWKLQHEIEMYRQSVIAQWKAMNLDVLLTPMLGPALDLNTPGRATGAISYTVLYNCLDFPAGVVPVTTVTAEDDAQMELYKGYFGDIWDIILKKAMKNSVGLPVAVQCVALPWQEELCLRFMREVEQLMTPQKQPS
Summary of the method: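 Rat brain membranes incubated with test compounds and [14C]anandamide in 50 mM Tris-HCl, pH 9, for 30 min at 37 °C. After extraction with 2 volumes CHCl3/MeOH 2:1, [14C]ethanolamine in the aqueous phase was scintillation-counted. IC50 was taken as the concentration giving 50% inhibition of hydrolysis.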

RBL-2H3 [4] = assay: Inhibition of [14C]anandamide uptake in rat RBL-2H3 cells preincubated 10 mins before addition of [14C]anandamide; type: functional, cell-based; parameters: inhibition (INH): concentration or dose not given beside the values; settings: for IC50: Rattus norvegicus, RBL-2H3
Summary of the method: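 Intact RBL-2H3 cells were pre-exposed to inhibitor at varying concentrations for 10 min, then given [14C]anandamide (10,000 cpm) for 90 s at 37 °C. Uptake was taken as the residual label in the medium after CHCl3/CH3OH 2:1 extraction, read by scintillation counting of the organic phase. Non-specific binding was defined with excess unlabelled anandamide. IC50 was calculated from the inhibition data.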

Monocyte = assay: Inhibition of anandamide uptake in human monocytes; type: functional, cell-based
RBL-2H3 [5] = assay: Inhibition of [14C]anandamide uptake in rat RBL-2H3 cells at 0.1 uM preincubated 10 mins before addition of [14C]anandamide; type: functional
Summary of the method: (§1)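 RBL-2H3 cells were given inhibitor at 0.1 or 1 µM for 10 min, then [14C]anandamide (10,000 cpm) for 90 s at 37 °C. Uptake was read as residual medium label in the organic extract, and [14C]ethanolamine was counted in the aqueous phase in the same experiment. Results are % inhibition of uptake, N=4.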

RBL-2H3 [6] = assay: Inhibition of [14C]anandamide uptake in rat RBL-2H3 cells at 1 uM preincubated 10 mins before addition of [14C]anandamide; type: functional; summary of the method: as §1
[7] = target: T3, Fatty-acid amide hydrolase 1 (Rattus norvegicus) (UniProt P97612); assay: Inhibition of FAAH mediated [14C]anandamide hydrolysis in rat RBL-2H3 cells at 1 uM after 30 mins
T3 sequence (whole entry): T2 sequence (P97612 whole entry)

[8] = target: T3, Fatty-acid amide hydrolase 1 (Rattus norvegicus); assay: Inhibition of FAAH mediated [14C]anandamide hydrolysis in rat RBL-2H3 cells at 0.1 uM after 30 mins

| SMILES | IC50 [1] [nM] | IC50 [2] [nM] | IC50 [3] [nM] | IC50 (RBL-2H3 [4]) [nM] | IC50 (Monocyte) [nM] | inhibition (INH) (RBL-2H3 [4]) [%] | inhibition at 0.1 µM (RBL-2H3 [5]) [%] | inhibition at 1 µM (RBL-2H3 [6]) [%] | inhibition [7] [%] | inhibition [8] [%] |
| --- | --- | --- | --- | --- | --- | --- | --- | --- | --- | --- |
| CN(C)C(=O)n1nnc(Cc2ccc(-c3ccccc3)cc2)n1 | 20 | 510 | 33 | 998 | – | – | – | – | – | – |
| CN(C)C(=O)n1nnnc1CNC(=O)c1cccc(-c2ccccc2)c1 | 850 | 340 | 32 | 90 | – | – | – | – | – | – |
| C=CCOc1ccc(CN(C/C=C/c2ccccc2)CCCC)cc1 | – | – | – | – | 90 | – | – | – | – | – |
| CN(C)C(=O)n1nnnc1CNC(=O)CCCCCCCc1ccccc1 | 40 | 570 | 10 | > 10000 | – | 37.5 | – | – | – | – |
| CN(C)C(=O)n1nnc(CNC(=O)CCCCCCCc2ccccc2)n1 | 10000 | 10000 | 3.2 | > 10000 | – | 18.8 | – | – | – | – |
| CN(C)C(=O)n1nnnc1CNC(=O)CCCCCCc1ccccc1 | 20 | 200 | 3.7 | 851 | – | – | – | – | – | – |
| CN(C)C(=O)n1nnnc1CCc1ccccc1 | 10000 | 10000 | 5.4 | > 10000 | – | 15.8 | – | – | – | – |
| CN(C)C(=O)n1nnc(CNC(=O)CCCCCCc2ccccc2)n1 | > 10000 | 10000 | 2.1 | > 10000 | – | 30 | – | – | – | – |
| CN(C)C(=O)n1nnc(CNC(=O)c2ccc(-c3ccccc3)cc2)n1 | > 10000 | > 10000 | 6 | 985 | – | – | – | – | – | – |
| CN(C)C(=O)n1nnnc1Cc1ccc(-c2ccccc2)cc1 | 8100 | > 10000 | 2.1 | 15 | – | – | 66.5 | 74.2 | 36.7 | 41.1 |
| CN(C)C(=O)n1nnc(CCc2ccccc2)n1 | 480 | 600 | 3.5 | > 10000 | – | 10.9 | – | – | – | – |
| CN(C)C(=O)n1nnnc1CCCc1ccccc1 | 10000 | 10000 | 2.7 | > 10000 | – | 18 | – | – | – | – |
| CN(C)C(=O)n1nnc(CNC(=O)c2cccc(-c3ccccc3)c2)n1 | 10000 | > 10000 | 23 | > 10000 | – | 23 | – | – | – | – |
| CN(C)C(=O)n1nnc(CNC(=O)c2ccc(N=[N+]=[N-])c(I)c2)n1 | > 10000 | 4400 | 25 | > 1000 | – | 9 | – | – | – | – |
| CN(C)C(=O)n1nnc(CCCc2ccccc2)n1 | 110 | 500 | 3.2 | > 10000 | – | 16 | – | – | – | – |
| CN(C)C(=O)n1nnnc1CNC(=O)c1ccc(N=[N+]=[N-])c(I)c1 | 350 | 130 | 23 | > 1000 | – | 32.4 | – | – | – | – |
